Keap1 Nrf2 FP: Keap1-Nrf2 (human) interaction inhibition; Q14145; Keap1 Kelch-Nrf2 peptide fluorescence polarization, 1536-well; inhibition, % at 9.4 µM; hit rate 0.15% among 340,000; in the data active = inhibition above about 12%;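 note: human Keap1 Kelch domain with fluorescein labeled Nrf2 9mer peptide probe; 0% = neutral control wells and 100% = peptide positive control; higher means more block of Keap1 binding to Nrf2 peptide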
Cardiac RTF inh: cardiac RTF calcium desensitization; hit rate 0.12% among 340,000; IANBD-labeled cardiac RTF, Ca2+ fluorescence; inhibition, % at 7.15 µM;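 active = inhibition above the mean inhibition of all tested compounds plus 3 SD, cut at about 17% in these data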;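 note: assay run at fixed EC70 calcium of 1.6 mM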
RTF Ca sens act: cardiac RTF calcium sensitization. activation, % at 7.2 µM. IANBD-labeled TnC RTF fluorescence at EC20 calcium; 0% EC20 calcium, 100% full calcium. P19429+P45379. hit rate 0.24% among 340,000;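 active = activation above the mean over all tested compounds plus 3 SD, cut at about 30% in these data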;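 note: rise in fluorescence read as greater calcium sensitivity of cardiac thin filaments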
DDE Tn6 FP inh: inhibitors of Tn6 peptide binding to human fibrin DD(E); P02675; inhibition, % at 8.3 µM; Fibrin DD(E) TRITC-Tn6 fluorescence polarization displacement; hit rate 0.21% among 370,000; AID 720509;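 active = inhibition above a per-campaign cutoff: mean of compounds within control limits plus 3 SD, cut at about 15% in these data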;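 note: 0% = median of all compound wells on the plate and 100% = blocking peptide control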
Target sequence (P02675 whole entry, looked up): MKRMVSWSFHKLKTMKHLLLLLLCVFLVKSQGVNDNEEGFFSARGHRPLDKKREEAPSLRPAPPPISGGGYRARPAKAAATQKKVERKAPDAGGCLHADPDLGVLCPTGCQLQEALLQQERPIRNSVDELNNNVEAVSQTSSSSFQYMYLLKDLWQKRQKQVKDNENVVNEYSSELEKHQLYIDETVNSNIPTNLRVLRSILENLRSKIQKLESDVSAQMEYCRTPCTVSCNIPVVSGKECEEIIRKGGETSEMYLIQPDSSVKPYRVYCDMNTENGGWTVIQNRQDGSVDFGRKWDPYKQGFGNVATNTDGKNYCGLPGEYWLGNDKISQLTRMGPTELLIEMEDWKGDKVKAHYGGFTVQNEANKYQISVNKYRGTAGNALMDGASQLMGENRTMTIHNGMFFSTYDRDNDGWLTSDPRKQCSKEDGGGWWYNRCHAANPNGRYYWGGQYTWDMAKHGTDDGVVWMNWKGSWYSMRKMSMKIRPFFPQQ
C-LANA FP: KSHV C-LANA DNA binding inhibition; MBP-C-LANA/FAM-LBS DNA binding, fluorescence polarization; inhibition, % at 9 µM; hit rate 0.078% among 340,000; AID 504423;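 active = highest replicate inhibition at or above 60% at 9 µM, even if other replicates fall short; inactive = all replicates below 60% inhibition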;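 note: 0% = neutral control wells and 100% = 4 µM acridine orange control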
Tn7 DDE FP: DD(E)-Tn7 binding inhibition, primary FP screen | P02675 | hit rate 0.13% among 370,000 | AID 720508 | inhibition, % at 8.3 µM | FP displacement of FITC-Tn7 peptide from fibrin DD(E); 0% = median of compound wells per plate;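 active = inhibition above the mean of compounds falling within the control limits plus 3 SD of them, cut at about 14% in these data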;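 note: 0% = plate median of compound wells and 100% = 10 µM Aha-Tn7 peptide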
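Assay system: Human fibrin DD(E) protein | Medium: Tris buffer with calcium and detergent, pH 7.8 | Reagent: 0.1 µM fluorescent Tn7 | Compound dosing: Single point at 8.3 µM | Times: 10 min preincubation, 3 h with tracer, room temperature | Detection: Fluorescence polarization of the labelled Tn7 tracer | Controls: Aha-Tn7 high control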
Keap1 Kelch bind: Keap1 (human) Kelch domain binding; shares compounds with Keap1 Nrf2 FP; Keap1 Kelch thermal shift, delta Tm; stronger effect = higher value; max delta Tm, degrees C; hit rate 8% among 400; in the data active = max delta Tm above about 0.48 degrees C
Sypro dye melt: counter-screen for Keap1 thermal shift hits: dye-only artifacts; shares compounds with Keap1 Nrf2 FP; Sypro Orange dye-only thermal melt, no protein, delta Tm; top dose 26 µM; delta Tm, degrees C (test concentration not listed); 140 tested, under 10 active; AID 651858;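 active = at highest dose tested, delta Tm positive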
Starred values were filed as active, the others as inactive; . = no result given. In the library only some 0.73% were active in any assay of this set; here they are far more common.

SMILES	Keap1 Nrf2 FP	Cardiac RTF inh	RTF Ca sens act	DDE Tn6 FP inh	C-LANA FP	Tn7 DDE FP	Keap1 Kelch bind	others
C=CCN1C(=O)[C@@H](CC(=O)NCc2ccccc2)[C@]2(C(=O)OC)CCCCC=C12	.	.	.	-1	.	0	.
C=CCOc1ccc(C2OC34CCCCC3C(C#N)(C#N)C2(C#N)C(=N)O4)cc1 (centres undefined)	11*	-32	27	.	36	.	-0.08	Sypro dye melt=-27
COc1cccc(CN(C)[C@H]2C[C@H]3c4[nH]c5ccccc5c4CCN3C[C@H]2[C@H](C)O)c1OC	.	.	.	6	.	-6	.
O=C1C(=C(c2ccccc2)N2CCOCC2)Cc2ccccc21	.	.	.	2	.	-6	.
CC1(C)CC(=O)C2=C(C1)OC1=C(C2)C(=O)CC(C)(C)C1	21*	-4	-4	10	2	3	-0.1
Cc1cccc(S(=O)Cc2ccc(C(=O)NC3CCN(Cc4ccccc4)CC3)o2)c1 (centres undefined)	-4	-1	-2	0	1	1	.
COc1cc2c3nnc(-c4ccc(F)cc4)c-3cn(Cc3ccccc3)c2cc1OC	16*	-9	7	-3	2	-6	-0.16	Sypro dye melt=-26
CCn1nnnc1SCC(=O)N(C)C1CCS(=O)(=O)C1 (centres undefined)	37*	0	2	-5	15	4	-0.13
Cc1ccc(S(=O)(=O)N2CCCC2C(=O)N2CCN(c3ccccc3)CC2)cc1C (centres undefined)	.	.	.	4	.	-9	.
CCN(C)C(=O)CN1C(=O)C2CCCCN2C(=O)c2ccccc21 (centres undefined)	.	.	.	-5	.	-6	.
O=C(/C=C/Sc1ccccc1)c1ccc(Cl)cc1	0	-1	-4	9	0	6	.
CCOc1ccc(/C=C2\NCCc3cc(OCC)c(OCC)cc32)cc1OCC	.	.	.	-3	.	0	.
N#C/C(=C\c1ccc[nH]1)C(=O)N1CCCCC1	58*	.	.	4	.	-10	-0.17
CCOCCCn1c(=NC(=O)c2cccs2)c(C#N)cc2c(=O)n3cccc(C)c3nc21	13*	-16	22	3	14	2	0.24
O=C(NNS(=O)(=O)c1ccc(F)cc1)c1ccc(O)cc1	43*	-6	1	4	23	-5	-0.17
Cc1ccc(-n2nnnc2SCC(=O)c2c(N)n(C3CC3)c(=O)[nH]c2=O)cc1	42*	-9	9	2	22	-4	-0.08
CC(=O)C1C(c2ccc(F)cc2)c2c(noc2C)CC1(C)O (centres undefined)	50*	.	.	0	26	-1	-0.15
Cn1c(SCc2ccc(C(C)(C)C)cc2)nnc1-c1ccco1	.	.	.	11	.	-7	.
COc1cccc(C2=CC(c3cccs3)n3nnnc3N2)c1 (centres undefined)	15*	-24	6	8	32	-2	-0.13
CCCCCCCCNS(=O)(=O)/C=C/c1ccccc1CNC(=O)OC(C)(C)C	.	.	.	4	.	6	.
COCCCn1c(=NC(=O)c2ccccc2)c(C#N)cc2c(=O)n3cccc(C)c3nc21	14*	-19	11	-2	5	5	0.04
CCCCOc1ccc(C2OC34CCCCC3C(C#N)(C#N)C2(C#N)C(=N)O4)cc1 (centres undefined)	27*	-32	23	.	60*	.	0.03	Sypro dye melt=-27
COc1nccnc1NS(=O)(=O)c1ccc(NC(=S)NC(=O)/C=C/c2ccc(F)cc2)cc1	2	-8	-7	-3	0	-2	.
O=C(NNC(=O)c1ccc(Br)o1)c1csc(N2CCOCC2)n1	46*	-11	7	-4	27	-1	-0.12	Sypro dye melt=-24

Screening results (PubChem)
